For data set [1], the system named is LN-229 glioblastoma cells. Kind of data set: Antiproliferative assay. Type of data set: cell-based. The note with it: Homo sapiens, LN-229, 72 h, read-out: IC50 LN-229. A digest of the protocol:
(§1)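 Adherent lines were seeded at 500 (Capan-1), 1000 (LN-229, HCT-116) or 1500 (NCI-H460) cells/well and dosed after overnight incubation. Suspension lines were seeded at 2500 (HL-60, K-562, Z-138) or 5500 (DND-41) cells/well directly onto compound. Seven 5-fold concentrations ran from 100 to 0.006 μM for 72 h. Viability was read as MTS absorbance at 490 nm after 3 h, and IC50 was derived from OD values. Two independent experiments.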

Data set [2] concerns Capan-1 pancreatic adenocarcinoma cells. The experiment in a line: Antiproliferative assay. It counts as cell-based. The note with it: Homo sapiens, CAPAN-1, 72 h, read-out: IC50 Capan-1. A digest of the protocol: as §1
For data set [3], the system named is HCT-116 colon carcinoma cells. The experiment in a line: Antiproliferative assay. Type of data set: cell-based. The following applies: Homo sapiens, HCT-116, 72 h, read-out: IC50 HCT-116. A digest of the protocol: as §1
In data set [4] the test system is NCI-H460 non-small cell lung cancer cells. Kind of data set: Antiproliferative assay. Type of data set: cell-based. The note with it: Homo sapiens, NCI-H460, 72 h, read-out: IC50 NCI-H460. A digest of the protocol:
as §1

Data set [5] concerns HL-60 acute myeloid leukemia cells. The experiment in a line: Antiproliferative assay. The note with it: Homo sapiens, HL-60, 72 h, read-out: IC50 HL-60. It counts as cell-based. A digest of the protocol:
as §1

Data set [6] relates to K-562 chronic myeloid leukemia cells. The experiment in a line: Antiproliferative assay. Type of data set: cell-based. The following applies: Homo sapiens, K562, 72 h, read-out: IC50 K-562. A digest of the protocol: as §1
For data set [7], the system named is Escherichia coli (ATCC 25922). The experiment in a line: Antibacterial MIC, macrodilution method, E. coli. It counts as cell-based. The following applies: ATCC25922, read-out: MIC E. coli. A digest of the protocol:
(§2)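 CLSI M07-A9 tube macrodilution. Strains were grown overnight on nutrient agar at 37 °C, and colonies were suspended in Mueller-Hinton broth. Inoculum was 1 × 10^6 per mL (5 × 10^5 per mL in test). DMSO stock was 5120 μg/mL. Final concentrations were 256 to […] in 2 mL. Tubes were incubated at 37 °C for 16–20 h. Controls were inoculum with and without 1% DMSO, and broth alone.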

Data set [8] deals with Pseudomonas aeruginosa (ATCC 9027). The experiment in a line: Antibacterial MIC, macrodilution method, P. aeruginosa. It counts as cell-based. The note with it: ATCC9027, read-out: MIC P. aeruginosa. A digest of the protocol: as §2
Data set [9] deals with Klebsiella pneumoniae (ATCC 27736). The experiment in a line: Antibacterial MIC, macrodilution method, K. pneumoniae. It counts as cell-based. The following applies: ATCC27736, read-out: MIC K. pneumoniae. A digest of the protocol:
as §2

For data set [10], the system named is Staphylococcus aureus (ATCC 25923). The experiment in a line: Antibacterial MIC, macrodilution method, S. aureus. It counts as cell-based. The following applies: ATCC25923, read-out: MIC S. aureus. A digest of the protocol: as §2
Data set [11] has as its system eight human tumor cell lines. Kind of data set: Antiproliferative assay, span over the panel of tumor cell lines. It counts as cell-based. The following applies: 72 h, read-out: IC50 range across tested tumor cell lines. A digest of the protocol:
as §1

In the next data set the test system is salmon sperm DNA. Kind of data set: Fluorescent intercalator displacement. Type of data set: binding. The note with it: tested at 250, 100 and 40 μM; result in words. A digest of the protocol:
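Competitive fluorescence-polarization displacement. Acridine orange (50 nM) and salmon sperm DNA (6 μg/mL) were mixed with test compound at 250, 100 or 40 μM in HEN buffer (10 mM HEPES pH 7.5, 1 mM EDTA, 100 mM NaCl). Mixtures stood 20 min in the dark. mP was normalized to the DMSO control, with mitoxantrone (10 μM) as positive control.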

The test system of the next data set is PBMC from healthy donors. Kind of data set: Cytotoxicity test on normal peripheral blood mononuclear cells. It counts as cell-based, human. The note with it: PBMC of two healthy donors, 72 h, result in words.

The structures appear in SMILES notation. In brackets after ≈: the same amount, converted by molar mass. Entries after “also recorded” stand apart in the source; their conditions may differ.

For the molecule `c1ccc2[nH]c(-c3ccc(OCCN4CCOCC4)cc3)nc2c1` [Compound 13, 4-(2-(4-(1H-Benzo[d]imidazol-2-yl)phenoxy)ethyl)morpholine], the IC50 (as a rule, the midpoint of a concentration-inhibition curve) in [1] is greater than 100 µM; in data set [2], 42.1 ± 3.7 µM; in data set [3], greater than 100 µM; in [4], greater than 100 µM; in data set [5], 54.2 ± 4.1 µM; in data set [6], 79.8 ± 1.3 µM. In addition, the IC50 in [11] lay in the range of 37.3 to 79.8 µM. Besides, the MIC in data set [7], in data set [8], in [9] and in data set [10] was greater than 256 µg/mL each time.

As to `Fc1ccc2nc(-c3ccc(OCCN4CCOCC4)cc3)[nH]c2c1` [Compound 19, 4-(2-(4-(6-Fluoro-1H-benzo[d]imidazol-2-yl)phenoxy)ethyl)morpholine], the IC50 in [1] is greater than 100 µM; in data set [2] it was no less than 69.1 µM; in [3], greater than 100 µM; in [4], greater than 100 µM; in [5] it was greater than 100 µM; in data set [6] it was greater than 100 µM. The IC50 in data set [11] lay within 37.3 to 79.8 µM.

As for `O=C(COc1ccc(-c2nc3ccccc3[nH]2)cc1F)N1CCOCC1` [Compound 22, 2-(4-(1H-Benzo[d]imidazol-2-yl)-2-fluorophenoxy)-1-morpholinoethan-1-one], the IC50 in data set [1], in data set [2], in data set [3], in data set [4], in data set [5] and in data set [6] was greater than 100 µM in each case. The “DNA intercalation (acridine orange displacement, fluorescence polarization)” value (from here on “DNA intercalation”) in the data set with salmon sperm DNA is recorded as “exhibit clear intercalating properties”.

On to `CCN(CC)CCOc1ccc(-c2nc3ccc(Cl)cc3[nH]2)cc1F` [Compound 23, 2-(4-(6-Chloro-1H-benzo[d]imidazol-2-yl)-2-fluorophenoxy)-N,N-diethylethan-1-amine], for which the 50% inhibitory concentration (IC50) was 5 ± 1.3 µM in [1]; 2.2 ± 0.5 µM in [2]; 9.4 ± 1.2 µM in [3]; 2.3 ± 0.8 µM in data set [4]; 4.4 ± 0.5 µM in [5]; 2 ± 0.7 µM in data set [6]. Also, the IC50 in data set [11] lay within 2 to 9.4 µM. For the same molecule, the MIC (usually the least concentration at which growth counts as inhibited) in data set [7] is 256 µg/mL (≈ 707 µM); in data set [8], greater than 256 µg/mL; in [9], greater than 256 µg/mL; in data set [10] it was 256 µg/mL (≈ 707 µM). Moreover, the “DNA intercalation” value with salmon sperm DNA was “scored best in the binding assay”. In addition, the “Impact on viability of normal PBMC (MTS)” value in the data set on PBMC from healthy donors (100 to 0.006 μM) was “Only at the highest tested concentration (100 μM), there was an impact on the viability of these normal cells”. Further, the “Dead and apoptotic PBMC (propidium iodide, caspase 3/7, IncuCyte)” value in the data set on PBMC from healthy donors is “caused apoptosis in normal cells only at the highest applied concentration of 100 μM; also recorded: an increase in the number of dead and apoptotic cells was observed at 100 μM”.

On to `CCN(CC)CCOc1ccc(-c2nc3ccc(F)cc3[nH]2)cc1F` [Compound 26, N,N-Diethyl-2-(2-fluoro-4-(6-fluoro-1H-benzo[d]imidazol-2-yl)phenoxy)ethan-1-amine], for which the IC50 in [1] is 51.5 ± 0.1 µM; in data set [2], 35.4 ± 2.7 µM; in [3], 49.5 ± 0.4 µM; in [4] it was 35.9 ± 1.3 µM; in data set [5] it was 33.8 ± 3.3 µM; in [6] it was 19.1 ± 1.8 µM. Further, the MIC in data set [7], in [8], in data set [9] and in data set [10] was greater than 256 µg/mL throughout. Further, the “DNA intercalation” value in the data set on salmon sperm DNA is “scored best in the binding assay”.

Consider `O=C(COc1ccc(-c2nc3ccc(F)cc3[nH]2)cc1F)N1CCOCC1` [Compound 27, 2-(2-Fluoro-4-(6-fluoro-1H-benzo[d]imidazol-2-yl)phenoxy)-1-morpholinoethan-1-one], for which the IC50 in [1], in data set [2], in data set [3], in data set [4], in data set [5] and in data set [6] was greater than 100 µM in each case. The MIC in data set [7], in [8], in data set [9] and in data set [10] was greater than 256 µg/mL throughout. Moreover, the “DNA intercalation” value in the data set with salmon sperm DNA is given as “exhibit clear intercalating properties”.

As to `c1ccc2[nH]c(-c3ccc(OCc4cn(CCN5CCOCC5)nn4)cc3)nc2c1` [Compound 28, 4-(2-(4-((4-(1H-Benzo[d]imidazol-2-yl)phenoxy)methyl)-1H-1,2,3-triazol-1-yl)ethyl)morpholine], the IC50 was greater than 100 µM in [1]; 47.2 ± 0.4 µM in data set [2]; greater than 100 µM in data set [3]; greater than 100 µM in [4]; no less than 70 µM in [5]; no less than 88 µM in data set [6]. Besides, the MIC in [7] was 256 µg/mL (≈ 633 µM); in data set [8] it was greater than 256 µg/mL; in data set [9], greater than 256 µg/mL; in data set [10] it was greater than 256 µg/mL.

As for `Clc1ccc2nc(-c3ccc(OCc4cn(CCN5CCOCC5)nn4)cc3)[nH]c2c1` [Compound 29, 4-(2-(4-((4-(6-Chloro-1H-benzo[d]imidazol-2-yl)phenoxy)methyl)-1H-1,2,3-triazol-1-yl)ethyl)morpholine], the IC50 in data set [1] is greater than 100 µM; in data set [2] it was greater than 100 µM; in data set [3], greater than 100 µM; in data set [4], greater than 100 µM; in data set [5], no less than 98.1 µM; in [6] it was greater than 100 µM. The MIC in [7], in [8], in data set [9] and in [10] was greater than 256 µg/mL in each case.

For `Fc1ccc2nc(-c3ccc(OCc4cn(CCN5CCOCC5)nn4)cc3)[nH]c2c1` [Compound 30, 4-(2-(4-((4-(6-Fluoro-1H-benzo[d]imidazol-2-yl)phenoxy)methyl)-1H-1,2,3-triazol-1-yl)ethyl)morpholine], the IC50 was greater than 100 µM in data set [1]; 58.8 ± 1.9 µM in [2]; greater than 100 µM in data set [3]; 46.9 ± 4.4 µM in data set [4]; no less than 60.6 µM in data set [5]; greater than 100 µM in data set [6]. Moreover, the MIC in [7], in data set [8], in [9] and in data set [10] was greater than 256 µg/mL each time.

As to `Fc1cc(-c2nc3ccccc3[nH]2)ccc1OCc1cn(CCN2CCOCC2)nn1` [Compound 31, 4-(2-(4-((4-(1H-Benzo[d]imidazol-2-yl)-2-fluorophenoxy)methyl)-1H-1,2,3-triazol-1-yl)ethyl)morpholine], the IC50 in data set [1] was greater than 100 µM; in data set [2] it was 40.6 ± 2.5 µM; in data set [3], greater than 100 µM; in data set [4], greater than 100 µM; in data set [5] it was 66.1 ± 4 µM; in [6], 73 ± 3 µM. Moreover, the MIC in [7], in data set [8], in [9] and in data set [10] was greater than 256 µg/mL in each case.

On to `Fc1cc(-c2nc3ccc(Cl)cc3[nH]2)ccc1OCc1cn(CCN2CCOCC2)nn1` [Compound 32, 4-(2-(4-((4-(6-Chloro-1H-benzo[d]imidazol-2-yl)-2-fluorophenoxy)methyl)-1H-1,2,3-triazol-1-yl)ethyl)morpholine], for which the half-maximal inhibitory concentration (IC50) in [1] is greater than 100 µM; in data set [2], 54.9 ± 5.1 µM; in data set [3], greater than 100 µM; in data set [4], greater than 100 µM; in data set [5], greater than 100 µM; in data set [6], greater than 100 µM. Besides, the MIC in data set [7], in data set [8], in [9] and in data set [10] was greater than 256 µg/mL in each case.

In the case of `Fc1ccc2nc(-c3ccc(OCc4cn(CCN5CCOCC5)nn4)c(F)c3)[nH]c2c1` [Compound 33, 4-(2-(4-((2-Fluoro-4-(6-fluoro-1H-benzo[d]imidazol-2-yl)phenoxy)methyl)-1H-1,2,3-triazol-1-yl)ethyl)morpholine], the IC50 in [1] is greater than 100 µM; in data set [2], 47 ± 4.3 µM; in [3] it was greater than 100 µM; in [4], greater than 100 µM; in data set [5] it was 65.1 ± 2.8 µM; in data set [6] it was 29.6 ± 1.9 µM. For the same molecule, the MIC in data set [7], in [8], in [9] and in data set [10] was greater than 256 µg/mL each time.

(Values after article PMC12062833 (RSC Medicinal Chemistry, 2025).)
